Where “and” joins values, the source holds several entries; their conditions need not be identical. Equal entries are not always repeated.
Test system: HL-60
Assay: Ability to inhibit human leukemic HL-60 cell growth in culture
Type: functional, cell-based
Settings: Homo sapiens, HL-60
In short: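 HL-60 cells seeded at 1.5 × 10^5/mL in RPMI 1640 and exposed to compound at 0.0025–0.05 mg/mL (in 0.1% DMSO). Incubation was 72 h at 37 °C under humidified 5% CO2. Viable cells were counted by trypan blue exclusion on a hemocytometer. IC50 was the median-effect concentration, taken from a median-effect plot of fractional inhibition over three to five dose-effect levels.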

**Q.** Which IC50 does the source give for `COc1c(OC)c(OC)c2c(c1O)c(=O)c1cc([N+](=O)[O-])ccc1n2C` here?
**A.** > 100 µM

**Q.** How did the IC50 turn out when `COc1c(OC)c(OC)c2c(c1O)c(=O)c1cc(N)ccc1n2C` was run?
**A.** 44.4 µM

**Q.** For `CCN(CC)CCn1c2c(OC)c(O)ccc2c(=O)c2c(O)c(OC)c(OC)c(OC)c21`, which IC50 is on record?
**A.** 62.2 µM

**Q.** For `COc1c(OC)c(OC)c2c(c1O)c(=O)c1ccc([N+](=O)[O-])cc1n2C`, which IC50 is on record?
**A.** > 100 µM

**Q.** `COc1c(OC)c(OC)c2c(c1O)c(=O)c1ccc(N)cc1n2C` was tested. Which IC50 did it give?
**A.** 11.6 µM

**Q.** Which IC50 does the source give for `COc1ccc2c(=O)c3c(O)c(OC)c(OC)c(OC)c3n(C)c2c1OC` here?
**A.** 3.4 µM

**Q.** `COc1ccc2c(=O)c3c(OC)c(OC)c(OC)c(OC)c3n(C)c2c1OC` was tested. Which IC50 did it give?
**A.** 23.3 µM

**Q.** For `COc1c(OC)c(O)c2c(O)c3ccc(O)c(OC)c3nc2c1OC`, which IC50 is on record?
**A.** > 100 µM

**Q.** Which IC50 does the source give for `COc1c(OC)c(OC)c2c(c1O)c(=O)c1ccc(O)c(OC)c1n2C` [GLYFOLINE] here?
**A.** 2.2 µM

**Q.** With `CNc1ccc2c(=O)c3c(O)c(OC)c(OC)c(OC)c3n(C)c2c1` as the molecule, how does the IC50 read?
**A.** 10.6 µM

**Q.** `COc1c(OC)c(OC)c2c(c1O)c(=O)c1cccc(OC)c1n2C` was tested. Which IC50 did it give?
**A.** 12.8 µM

**Q.** How did the IC50 turn out when `COc1cc2c(c3c1c(=O)c1ccccc1n3C)C=CC(C)(C)O2` [ACRONINE] was run?
**A.** 26.2 µM

**Q.** Which IC50 does the source give for `COc1c(OC)c(OC)c2c(c1O)c(=O)c1ccc(N(C)C)cc1n2C` here?
**A.** 9.4 µM

Same assay, conditions: hl-60

**Q.** Which IC50 does the source give for `COc1c(OC)c(OC)c2c(c1OC)c(=O)c1ccc(O)c(OC)c1n2C` here?
**A.** 91.9 µM and 23.7 µM

From ChEMBL document CHEMBL1125488, “Synthesis of the acridone alkaloids glyfoline and congeners. Structure-activity relationship studies of cytotoxic acridones” (J Med Chem, 1992)
